Bioassay records from PubChem BioAssay.
Sampled rows, rich in hits. Any-hit rate of the full collection: about 1.3%.
Diaphorase inh – counter-screen for diaphorase-based assays: diaphorase inhibitors and chemical oxidizers. diaphorase resazurin-to-resorufin fluorescence, NADH, 16 min; bacterial (C. kluyveri) enzyme, not human. inhibition, % at 20 µM. actives 0.69% (n = 190,000). AID 1217;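 active means primary screen inhibition at 20 µM above a set limit, cut at about 50% in these data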;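 further: plate controls were DMSO with full reaction for no effect and wells lacking NADH for full effect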
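material = Clostridium kluyveri diaphorase enzyme | amount = 0.14 U/mL diaphorase, enzyme working solution | schedule = incubation 16 min, room temperature | detection = fluorescence of resorufin formed from resazurin, Ex 544/Em 590 nm | benchmarks = positive control minus NADH, DMSO neutral control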
PfGluPho inh – PfG6PD (Plasmodium falciparum) enzyme inhibition; PfGluPho enzyme, NADPH resazurin-diaphorase fluorescence; inhibition, % at 20 µM; actives 0.78% (n = 350,000); AID 504690;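 active means inhibition reaching at least a set limit at 20 µM in the primary screen, cut at about 59% in these data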;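 further: 0% = DMSO wells with substrate and 100% = DMSO wells lacking glucose-6-phosphate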
Diaph act CS – diaphorase activation or chemical reduction counter-screen. activation factor at 20 µM. Diaphorase/resazurin coupled assay, resorufin fluorescence, 16 min; active compounds read high; 1 = vehicle wells, 0 = NADH-free wells. actives 0.005% (n = 190,000);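 active means diaphorase activity raised at least twofold by the compound at 20 µM; inactive means activation factor below 2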
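System – purified diaphorase enzyme from Clostridium kluyveri · Input – enzyme 0.07 U/mL final · Also added – final NADH 0.114 mM, resazurin 0.1 mM · Measured by – fluorescence of resorufin, 544 nm excitation, 590 nm emission · Timing – 16 min enzyme reaction, ambient temperature · Measure – resorufin increase flagging diaphorase activators or reducers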
HKDC1 inhibitor – blocks human hexokinase HKDC1 activity | Q2TB90 | recombinant HKDC1, G6PDH/diaphorase resazurin coupled fluorescence | inhibition, % at 20 µM | actives 0.16% (n = 340,000) | AID 493160;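 active means inhibition above about 35% when tested at 20 µM, limit read from the data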;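 further: plate controls were DMSO wells with enzyme for no effect and DMSO wells lacking enzyme for full effect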
Target sequence (Q2TB90 whole entry, looked up): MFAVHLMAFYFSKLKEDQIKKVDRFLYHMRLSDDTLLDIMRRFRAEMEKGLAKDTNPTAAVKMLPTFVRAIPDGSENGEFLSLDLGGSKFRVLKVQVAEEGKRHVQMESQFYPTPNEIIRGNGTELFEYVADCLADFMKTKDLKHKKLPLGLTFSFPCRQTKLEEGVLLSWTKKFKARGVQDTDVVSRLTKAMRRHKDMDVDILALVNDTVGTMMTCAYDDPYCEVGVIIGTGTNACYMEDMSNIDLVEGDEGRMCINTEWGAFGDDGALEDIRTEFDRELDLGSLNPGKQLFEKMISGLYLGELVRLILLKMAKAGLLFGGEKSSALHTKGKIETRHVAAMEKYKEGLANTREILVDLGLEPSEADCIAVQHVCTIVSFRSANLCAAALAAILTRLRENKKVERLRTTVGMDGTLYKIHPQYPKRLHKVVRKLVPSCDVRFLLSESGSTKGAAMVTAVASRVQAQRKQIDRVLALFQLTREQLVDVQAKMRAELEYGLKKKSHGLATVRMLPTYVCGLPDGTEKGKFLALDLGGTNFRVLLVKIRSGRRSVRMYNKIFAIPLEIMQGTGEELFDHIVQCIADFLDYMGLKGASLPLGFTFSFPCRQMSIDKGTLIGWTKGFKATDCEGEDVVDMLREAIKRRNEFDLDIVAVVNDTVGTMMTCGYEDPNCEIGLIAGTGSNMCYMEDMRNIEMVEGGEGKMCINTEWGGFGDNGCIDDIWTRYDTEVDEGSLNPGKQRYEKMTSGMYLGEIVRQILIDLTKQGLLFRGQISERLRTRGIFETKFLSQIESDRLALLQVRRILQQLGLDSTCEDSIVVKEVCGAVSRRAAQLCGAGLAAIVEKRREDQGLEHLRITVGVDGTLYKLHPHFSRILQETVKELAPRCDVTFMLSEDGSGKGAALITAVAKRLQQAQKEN
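Test system: recombinant HKDC1 (HK5) hexokinase enzyme, produced in-house; Amount: enzyme 5 µg/mL final; Buffer or medium: Tris pH 8.0 buffer with MgCl2, Tween-20, BSA, BME; Reagent: glucose and ATP substrates; Doses: 20 µM test compound, 1% DMSO; Incubation: 90 min reaction incubation at room temperature, dark; Detection: resorufin fluorescence at 613 nm.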
G6PDH counter – counter-screen for G6PDH assay hits: L. mesenteroides G6PDH inhibition. Purified L. mesenteroides G6PDH, diaphorase/resazurin coupled fluorescence, 45 min. inhibition, % at 5 µM. AID 1020. actives 0.12% (n = 200,000); in the data active means inhibition above about 50%
* marks the source's active call; other numbers are inactive results; . = not tested or not shown.

SMILES | Diaphorase inh | PfGluPho inh | Diaph act CS | HKDC1 inhibitor | G6PDH counter
CCOC(CCNC(=O)c1cn(CC(C)C)c(=O)c2c1c1ccccc1n2C)OCC | . | 13 | . | 0 | .
CC(C)C(=O)NC(c1ccco1)c1ccc2cccnc2c1O (stereo not drawn) | 55* | -42 | 0.5 | -17 | 21
CC(C)(C)c1ccc(/C([O-])=C(/C(=S)NCc2ccco2)[n+]2ccccc2)cc1 | 15 | . | 0.8 | . | 4
C/C(=N\NS(=O)(=O)c1ccc([N+](=O)[O-])cc1)c1c[nH]c2ccccc12 | . | -6 | . | -1 | .
O=C(O)c1ccccc1NS(=O)(=O)c1ccc(NNC(=S)Nc2ccc(OC(F)F)cc2)c([N+](=O)[O-])c1 | 67* | -1 | 0.3 | -9 | 7
O=C1CCNc2cc3ccccc3cc21 | 66* | 57 | 0.3 | 18 | 58*
O=C(OC1C2C=CC1C1C(=O)NC21)c1ccccc1 (stereo not drawn) | . | -5 | . | . | .
COc1ccccc1NS(=O)(=O)c1cccc(NC(=O)c2cncc(Br)c2)c1 | . | -10 | . | 1 | .
COCCn1c(NC(=S)NC(=O)C2CC2)cc(=O)[nH]c1=O | 61* | 13 | 0.4 | 1 | -7
CN(C)CC1CC/C(=C\c2ccc(O)cc2)C1=O (stereo not drawn) | . | 61* | . | 7 | .
Cc1c(Cl)cccc1NC(=O)Cn1cccc1 | 11 | 8 | 0.9 | -11 | -6
C=CCNC(=S)N1CCN(Cc2ccc3c(c2)OCO3)CC1 | . | -2 | . | -3 | .
CCOC(=O)c1ccc(-n2c(=S)sc3c(=O)[nH]c(C)nc32)cc1 | 16 | 66* | 0.8 | -12 | -15
Cc1ccc(C)c(S(=O)(=O)/N=C2\C=C(NS(=O)(=O)c3ccccc3)C(=O)c3ccccc32)c1 | . | 8 | . | 21 | .
CCCc1ccc(C2=Nn3c(nnc3C(C)C)SC2)cc1 | . | 60* | . | -7 | .
Cc1ncsc1C(=O)Nc1nc2c(s1)CCCC2 | -8 | -1 | 1.1 | -5 | 6
COc1cccc(CN2CC(C(=O)NCCc3cn4cccnc4n3)CCC2=O)c1 (stereo not drawn) | . | -2 | . | . | .
Cc1cccc(CC(=O)N2CCC(N3CCC(C(=O)N4CCOCC4)CC3)CC2)c1 | 55* | 3 | 0.4 | 0 | 14
CC(=O)Sc1nc(-c2ccccc2)[nH]c1S(=O)(=O)c1ccc(C)cc1 | 36 | 65* | 0.6 | -3 | 15
C[C@H](O)[C@@H]1C(=O)N2CCc3c([nH]c4ccccc34)[C@@H]2C[C@@H]1N(C)S(=O)(=O)c1ccccc1 | . | 12 | . | . | .
COc1ccc2nc(-c3ccco3)c(-c3ccco3)nc2c1 | 78* | 56 | 0.2 | 27 | 25
COc1ccc(S(=O)(=O)Nc2c(C)cc(C)cc2C)c2cccnc12 | . | -27 | . | 2 | .
O=C(O)c1cccc(N2C(=O)/C(=C/c3ccc(SCc4ccc(Cl)cc4)o3)SC2=S)c1 | 62* | 1 | 0.4 | 14 | 21
CC(C)c1ccc(-c2nc(N3CCCCC3)[nH]c(=O)c2C#N)cc1 | 13 | -30 | 0.9 | -2 | 9
COc1ccc(-n2cccc2/C=C2\C(=N)N3N=C(C(C)C)SC3=NC2=O)cc1 | 24 | -20 | 0.8 | -5 | -4
SMILES | Diaphorase inh | PfGluPho inh | Diaph act CS | HKDC1 inhibitor | G6PDH counter
O=C1NCCCC2c3cc(O)c4ccccc4c3OC12N1CCCCC1 (stereo not drawn) | 46 | . | 0.5 | . | 56*
CN1CCc2cc3c(c4c2[C@H]1[C@H](O)c1ccccc1-4)OCO3 | 50 | 52 | 0.5 | 13 | 58*
COc1ccc(NC(=S)Nc2ccc3nccnc3c2)cc1 | 65* | 39 | 0.3 | 7 | 15
O=C(COc1ccc(Cl)cc1Br)OCC(=O)c1ccc[nH]1 | . | 8 | . | -3 | .
Cc1ccc2[nH]c(=O)c(C(c3nnnn3CC3CCCO3)N3CCc4ccccc4C3)cc2c1 (stereo not drawn) | 63* | 28 | 0.4 | 22 | 11
Cc1ccc2nc(N3CCN(c4ccccc4F)CC3)c(C=O)c(=O)n2c1 | 53* | 0 | 0.5 | 3 | 18
Cc1cccc(Cn2nnc3c2C(=O)c2ccccc2C3=O)c1 | 18 | -4 | 0.8 | 13 | 54*
O=c1[nH]c2ccccc2c(O)c1O | 72* | 75* | 0.3 | -10 | 15
Cc1nc2oc3c(NCc4ccccc4)ncnc3c2c2c1COC(C)(C)C2 | 28 | 19 | 0.7 | 26 | 11
O=c1nc2s/c(=C\c3ccc(-c4ccccc4[N+](=O)[O-])o3)c(=O)n2nc1-c1ccccc1 | 69* | 23 | 0.3 | 17 | 32
Cc1ccc(C(=O)O)cc1-c1ccc(/C=C2\SC(=O)N(CC(=O)Nc3ccccc3)C2=O)o1 | 57* | -2 | 0.4 | 12 | 9
Cc1ccc(C2C(C#N)=C(N)SC(N)=C2C#N)o1 | 66* | . | 0.3 | . | 21
C[C@@H]1C=C(C(=O)N2CCN(C)CC2)O[C@H](OCc2ccc(CO)cc2)C1 | 68* | 12 | 0.3 | -1 | 8
COc1ccc(N(CCCN2C(=O)c3cccc4cccc(c34)C2=O)C(=O)c2ccncc2)cc1 | 38 | 14 | 0.6 | 14 | 0
Cc1cc(C)c2nc(NNC(=O)c3cc(=O)c4ccccc4o3)sc2c1 | 67* | 19 | 0.3 | -19 | 16
O=[N+]([O-])c1ccccc1S(=O)(=O)Nc1ccn(Cc2c(F)cccc2Cl)n1 | . | -15 | . | 1 | .
CN(NC(=O)NN(C)C(=O)c1ccccc1)C(=O)c1ccccc1 | . | -8 | . | 2 | .
O=c1/c(=C/c2ccc(O)c([N+](=O)[O-])c2)sc2nc3ccccc3n12 | 113* | 20 | -0.1 | 9 | 1
COC(=O)Nc1ccc2c(c1)N(C(=O)CCN(C)C)c1ccccc1CC2 | . | -10 | . | -1 | .
CCOc1cc(/C=C2\N=C(SCC)SC2=O)cc([N+](=O)[O-])c1OC(C)=O | 90* | -7 | 0.1 | 9 | 8
Cc1ccc(CN2CCN(C(=O)C3CCCO3)CC2)cc1 (stereo not drawn) | 1 | -4 | 1 | -9 | -3
CCOC(=O)c1c(C)[nH]c(C)c1C(=O)COC(=O)c1cc2ccccc2cc1OC | 26 | 52 | 0.7 | -3 | 13
O=C(CSc1nc2ccccc2n1CCc1ccccc1)c1ccc(O)c(O)c1 | 63* | 22 | 0.4 | 19 | 14
CNC1=C(N(C(C)=O)c2ccc(Br)cc2)C(=O)c2ccccc2C1=O | 41 | 44 | 0.6 | 9 | 52*
COc1ccc(S(=O)(=O)N2CCOCC2)cc1NC(=O)Cc1ccc2c(c1)OCCO2 | . | -4 | . | -2 | .
O=C1C2=C(c3ccccc31)[N+](=O)C1CCCCC1N2[O-] (stereo not drawn) | 76* | 25 | 0.2 | 11 | 26
CCOC(=O)CN1C(=O)/C(=C/c2ccccc2Br)Oc2ccccc21 | . | 0 | . | -3 | .
O=C1CC(NS(=O)(=O)c2ccc(F)cc2)CN1c1ccc2c(c1)OCCO2 (stereo not drawn) | . | 6 | . | -2 | .
